Results as given in ChEMBL document CHEMBL4145461, “Novel non-sulfonamide 5-HT6 receptor partial inverse agonist in a group of imidazo[4,5-b]pyridines with cognition enhancing properties” (Eur J Med Chem, 2018).
Activity calls are given as the source filed them. The rule behind the calls is not given here.

Key:
[1] = target: T1, 5-hydroxytryptamine receptor 6 (Homo sapiens, UniProt P50406); test: Displacement of [3H]-LSD from human 5HT6R expressed in HEK293 cell membranes after 1 hr by microbeta counting method
Outline: (§1)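 HEK293 (5-HT1A, 5-HT6, 5-HT7b, D2L) or CHO-K1 (5-HT2A) membranes, all Tris–HCl with 4 mM MgCl2 plus receptor-specific EDTA/pargyline/ascorbate (D2L adds NaCl, KCl, CaCl2). Nonspecific binding: 10 μM 5-HT (5-HT1A, 5-HT7), chlorpromazine (5-HT2A), methiothepine (5-HT6), haloperidol (D2L). Triplicate, 7–8 concentrations (10⁻¹¹–10⁻⁴ M), filtration; Ki via Cheng–Prusoff, mean of three experiments. Incubation 1 h 37 °C; 5-HT1A 1 h and 5-HT2A 1.5 h, room temperature.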

[2] = target: T1, 5-hydroxytryptamine receptor 6; test: Antagonist activity at 5HT6R (unknown origin) transfected in NG108-15 cells co-transfected with CAMYEL assessed as reduction in cAMP levels after 5 mins by Coelanterazine H-based BRET assay; type: functional, cell-based
[3] = target: T2, 5-hydroxytryptamine receptor 1A (Homo sapiens, UniProt P08908); test: Displacement of [3H]-8-OH-DPAT from human 5HT1AR expressed in HEK293 cell membranes after 1 hr by microbeta counting method
T2 sequence (P08908 whole entry): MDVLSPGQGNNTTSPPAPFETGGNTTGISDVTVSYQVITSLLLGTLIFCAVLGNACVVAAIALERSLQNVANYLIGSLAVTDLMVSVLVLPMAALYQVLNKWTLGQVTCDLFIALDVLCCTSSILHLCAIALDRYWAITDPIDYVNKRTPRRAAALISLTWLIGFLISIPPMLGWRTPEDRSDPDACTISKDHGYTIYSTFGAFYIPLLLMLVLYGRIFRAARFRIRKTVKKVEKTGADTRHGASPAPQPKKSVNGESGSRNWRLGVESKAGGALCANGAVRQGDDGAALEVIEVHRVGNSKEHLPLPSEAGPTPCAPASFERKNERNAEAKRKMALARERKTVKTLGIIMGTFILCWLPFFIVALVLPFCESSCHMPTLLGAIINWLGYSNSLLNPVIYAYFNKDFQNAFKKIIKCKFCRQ
Outline: as §1, with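 “experiments.” for “experiments. Incubation 1 h 37 °C; 5-HT1A 1 h and 5-HT2A 1.5 h, room temperature.”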

[4] = target: 5-hydroxytryptamine receptor 2A (Homo sapiens, UniProt P28223); test: Displacement of [3H]-Ketanserin from human 5HT2AR expressed in CHO-K1 cell membranes after 1.5 hrs by microbeta counting method
Outline: as §1, with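 “experiments.” for “experiments. Incubation 1 h 37 °C; 5-HT1A 1 h and 5-HT2A 1.5 h, room temperature.”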

[5] = target: 5-hydroxytryptamine receptor 7 (Homo sapiens, UniProt P34969); test: Displacement of [3H]-5-CT from human 5HT7BR expressed in HEK293 cell membranes after 1 hr by microbeta counting method; outline: as §1
D(2) dopamine receptor = D(2) dopamine receptor (Homo sapiens, UniProt P14416); test: Displacement of [3H]-Raclopride from human dopamine D2L receptor expressed in HEK293 cell membranes after 1 hr by microbeta counting method; outline: as §1
[6] = target: T1, 5-hydroxytryptamine receptor 6; test: Binding affinity to 5HT6R (unknown origin)
Rattus norvegicus [7] = test: Reversal of PCP-induced cognitive impairment in Sprague-Dawley rat assessed as reduction in time spent exploring novel object over familiar object at 0.3 to 1 mg/kg, po administered 120 mins before familiarization phase measured for 3 mins post familiarization phase by novel object recognition assay; type: functional, organism-based
Outline: (§2)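 Male Sprague–Dawley rats, habituated to the arena 5 min 24 h before testing. PCP (5 mg/kg i.p., 45 min) or scopolamine (1.25 mg/kg i.p., 30 min) given before familiarization trial T1; test compound or donepezil given p.o. 120 min before T1. T1 and T2 each last 3 min, separated by an inter-trial interval. DI = (EB−EA)/(EA+EB) from T2 exploration time; 8–10 rats/group; ANOVA with Newman–Keuls.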

Rattus norvegicus [8] = test: Reversal of SCOP-induced cognitive impairment in Sprague-Dawley rat assessed as reduction in time spent exploring novel object over familiar object at 0.3 mg/kg, po administered 120 mins before familiarization phase measured for 3 mins post familiarization phase by novel object recognition assay; type: functional, organism-based
Rattus norvegicus [9] = test: Reversal of SCOP-induced cognitive impairment in Sprague-Dawley rat assessed as reduction in time spent exploring novel object over familiar object at 1 mg/kg, po administered 120 mins before familiarization phase measured for 3 mins post familiarization phase by novel object recognition assay; type: functional, organism-based; outline: as §2

Chain of D(2) dopamine receptor (P14416 whole entry): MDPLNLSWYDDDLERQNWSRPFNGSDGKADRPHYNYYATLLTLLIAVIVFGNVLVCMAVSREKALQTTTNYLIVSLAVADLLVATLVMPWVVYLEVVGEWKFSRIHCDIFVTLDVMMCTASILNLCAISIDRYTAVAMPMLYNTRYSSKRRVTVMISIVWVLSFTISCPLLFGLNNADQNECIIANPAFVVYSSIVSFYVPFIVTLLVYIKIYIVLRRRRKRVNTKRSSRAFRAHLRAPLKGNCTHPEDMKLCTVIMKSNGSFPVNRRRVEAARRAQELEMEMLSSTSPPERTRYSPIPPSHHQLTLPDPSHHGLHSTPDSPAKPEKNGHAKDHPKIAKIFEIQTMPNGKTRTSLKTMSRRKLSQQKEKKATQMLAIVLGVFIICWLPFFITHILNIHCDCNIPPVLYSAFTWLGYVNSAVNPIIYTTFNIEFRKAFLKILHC
T1 sequence (P50406 whole entry): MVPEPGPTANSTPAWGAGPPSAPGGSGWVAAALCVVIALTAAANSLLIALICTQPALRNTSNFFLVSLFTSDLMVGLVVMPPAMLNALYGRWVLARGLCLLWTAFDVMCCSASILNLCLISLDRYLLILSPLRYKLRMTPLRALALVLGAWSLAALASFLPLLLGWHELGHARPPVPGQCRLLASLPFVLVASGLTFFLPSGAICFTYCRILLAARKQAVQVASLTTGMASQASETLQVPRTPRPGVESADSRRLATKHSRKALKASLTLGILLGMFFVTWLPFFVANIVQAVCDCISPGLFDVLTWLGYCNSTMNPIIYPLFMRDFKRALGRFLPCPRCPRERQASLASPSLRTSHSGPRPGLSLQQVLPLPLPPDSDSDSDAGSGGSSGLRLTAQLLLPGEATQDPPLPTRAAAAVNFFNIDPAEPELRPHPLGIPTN
Chain of 5-hydroxytryptamine receptor 7 (P34969 whole entry): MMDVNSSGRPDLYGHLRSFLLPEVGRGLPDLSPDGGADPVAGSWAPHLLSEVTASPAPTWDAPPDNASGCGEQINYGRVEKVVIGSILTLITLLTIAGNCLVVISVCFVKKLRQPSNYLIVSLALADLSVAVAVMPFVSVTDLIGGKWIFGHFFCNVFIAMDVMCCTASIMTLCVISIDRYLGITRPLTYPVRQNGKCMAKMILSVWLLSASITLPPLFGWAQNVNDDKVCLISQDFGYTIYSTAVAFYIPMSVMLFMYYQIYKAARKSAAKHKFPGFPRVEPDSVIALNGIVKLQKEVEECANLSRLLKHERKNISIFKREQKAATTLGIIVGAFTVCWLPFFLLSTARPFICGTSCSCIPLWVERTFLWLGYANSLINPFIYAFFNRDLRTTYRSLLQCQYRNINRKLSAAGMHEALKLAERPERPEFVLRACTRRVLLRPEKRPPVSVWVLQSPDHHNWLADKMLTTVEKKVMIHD
Chain of 5-hydroxytryptamine receptor 2A (P28223 whole entry): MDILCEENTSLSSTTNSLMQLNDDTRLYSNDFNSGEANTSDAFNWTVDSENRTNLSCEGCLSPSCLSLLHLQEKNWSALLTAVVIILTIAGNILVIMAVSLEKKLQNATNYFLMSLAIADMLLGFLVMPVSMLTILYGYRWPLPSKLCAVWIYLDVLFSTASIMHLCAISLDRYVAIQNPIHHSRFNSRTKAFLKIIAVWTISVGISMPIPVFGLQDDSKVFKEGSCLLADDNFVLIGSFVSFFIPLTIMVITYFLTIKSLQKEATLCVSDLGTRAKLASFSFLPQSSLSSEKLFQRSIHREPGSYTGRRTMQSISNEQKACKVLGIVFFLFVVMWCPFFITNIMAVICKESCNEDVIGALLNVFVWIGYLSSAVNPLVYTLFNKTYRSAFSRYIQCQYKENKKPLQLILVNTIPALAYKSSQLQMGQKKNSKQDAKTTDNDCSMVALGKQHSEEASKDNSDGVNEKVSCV

Ki [1] [nM] | SMILES | further results
36 | CCc1nc2c(N3CCNCC3)ccnc2n1Cc1ccccc1 | –
7 | CCc1nc2c(N3CCNCC3)ccnc2n1Cc1cccc(Cl)c1 | IC50 [2]: 51.9 nM; Ki [3]: 1350 nM; Ki [4]: 449 nM; Ki [5]: 8750 nM; Ki (D(2) dopamine receptor): 6100 nM
21 | Cc1nc2c(N3CCNCC3)ccnc2n1Cc1cccc(Cl)c1 | –
42 | CCC(CC)c1nc2c(N3CCNCC3)ccnc2n1Cc1cccc(C)c1 | –
– | CC(C)c1nc2c(N3CCNCC3)ccnc2n1Cc1cccc(Cl)c1 | Ki [3]: 2280 nM; Ki [4]: 694 nM; Ki [5]: 7140 nM; Ki (D(2) dopamine receptor): 2940 nM
33 | Clc1cccc(Cn2cnc3c(N4CCNCC4)ccnc32)c1 | –
26 | Cc1cccc(Cn2c(C)nc3c(N4CCNCC4)ccnc32)c1 | –
1250 | Clc1cccc(CCn2cnc3c(N4CCNCC4)ccnc32)c1 | –
142 | Cc1cccc(Cn2c(CC(C)(C)C)nc3c(N4CCNCC4)ccnc32)c1 | –
107 | CC(C)c1nc2c(N3CCNCC3)ccnc2n1Cc1ccc(Cl)cc1 | –
80 | CC(C)c1nc2c(N3CCNCC3)ccnc2n1CCc1cccc(Cl)c1 | –
312 | Cc1nc2c(N3CCNCC3)ccnc2n1CCc1cccc(Cl)c1 | –
– | O=S(=O)(c1ccccc1)n1ncc2c(N3CCNCC3)nccc21 | Ki [6]: 5 nM
101 | Cc1nc2c(N3CCNCC3)ccnc2n1Cc1ccccc1 | –
110 | c1ccc(Cn2cnc3c(N4CCNCC4)ccnc32)cc1 | –
162 | Fc1ccc(-c2nc3c(N4CCNCC4)ccnc3n2Cc2cccc(F)c2)cc1 | –
165 | Clc1cccc(Cn2c(-c3cccs3)nc3c(N4CCNCC4)ccnc32)c1 | –
– | NC(=O)NC[C@@H]1CCCc2cc(S(=O)(=O)c3cccc(F)c3)ccc21 | Ki [6]: 0.2 nM
– | O=S(=O)(c1ccccc1)c1cnc2c(N3CCNCC3)cccc2c1 [INTEPIRDINE] | Ki [5]: 14200 nM; Ki (D(2) dopamine receptor): 997 nM; Activity (Rattus norvegicus [7]): Active
92 | COc1cccc(Cn2c(C(C)C)nc3c(N4CCNCC4)ccnc32)c1 | –
177 | CCc1nc2c(N3CCNCC3)ccnc2n1Cc1ccccc1Cl | –

Ki [1] [nM] | SMILES | further results
42 | CCc1nc2c(N3CCNCC3)ccnc2n1CCc1cccc(Cl)c1 | –
139 | CCc1nc2c(N3CCNCC3)ccnc2n1Cc1ccc(F)c(F)c1 | –
108 | CCC(CC)c1nc2c(N3CCNCC3)ccnc2n1Cc1ccccc1Cl | –
320 | Clc1cccc(Cn2cnc3c(N4CCNCC4)nccc32)c1 | –
337 | COc1ccccc1Cn1c(C)nc2c(N3CCNCC3)ccnc21 | –
56 | CCc1nc2c(N3CCNCC3)ccnc2n1CCc1cccc(F)c1 | –
1300 | Fc1cccc(CCn2cnc3c(N4CCNCC4)ccnc32)c1 | –
– | COc1cc2c(cc1OC)C(=O)C(CC1CCN(Cc3ccccc3)CC1)C2 (stereo not drawn) | Activity (Rattus norvegicus [8]): inactive; Activity (Rattus norvegicus [9]): Active
57 | CCc1nc2c(N3CCNCC3)ccnc2n1Cc1cc(F)ccc1F | –
61 | CC(C)c1nc2c(N3CCNCC3)ccnc2n1Cc1ccccc1F | –
13 | CC(C)c1nc2c(N3CCNCC3)ccnc2n1Cc1cccc(F)c1 | IC50 [2]: 69.5 nM; Ki [3]: 5930 nM; Ki [4]: 475 nM; Ki [5]: 11900 nM; Ki (D(2) dopamine receptor): 3440 nM
62 | Cc1nc2c(N3CCNCC3)ccnc2n1Cc1cccc(C(F)(F)F)c1 | –
450 | c1ccc(Cn2cnc3c(N4CCNCC4)nccc32)cc1 | –
165 | COc1cccc(Cn2c(CC(C)(C)C)nc3c(N4CCNCC4)ccnc32)c1 | –
317 | Cc1nc2c(N3CCNCC3)ccnc2n1Cc1ccc(F)cc1 | –
374 | Cc1nc2c(N3CCNCC3)nccc2n1Cc1ccccc1 | –
254 | Cc1nc2c(N3CCNCC3)nccc2n1Cc1cccc(Cl)c1 | –
829 | Cc1nc2c(N3CCNCC3)ccnc2n1Cc1ccccc1Cl | –
30 | CCC(CC)c1nc2c(N3CCNCC3)ccnc2n1Cc1cccc(Cl)c1 | –
80 | CC(C)c1nc2c(N3CCNCC3)ccnc2n1Cc1ccc(F)cc1 | –
126 | CC(C)c1nc2c(N3CCNCC3)nccc2n1Cc1cccc(Cl)c1 | –
